According to publication PMC8633684 (Translational Oncology, 2021):
Each block holds one molecule with its values, some of them ahead of it.

Columns and labels:
[1] = Pharmacokinetic analysis, plasma and tissue concentration; type: in vivo, CD1 mice; details: CD1, mouse, 1 mg/kg
KP-4 transplanted tumor = assay: KP-4 xenograft, 6 days of treatment followed by 3 days off-drug; type: in vivo, BALB/c Nude mice; details: compared with vehicle group
TIP30/CC3 = assay: Immunofluorescence of TIP30/CC3 in KP-4 tumor sections; type: in vivo, BALB/c Nude mice; details: BS-HH-002 at 3.0 mg/kg, p = 0.004, p = 0.461
MCL-1 = MCL-1 protein in KP-4 transplanted tumor homogenate; type: in vivo, BALB/c Nude mice; details: KP-4 xenograft, BS-HH-002 5.4 mg/kg, versus vehicle group
Method in brief: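 The model was KP-4 subcutaneous xenografts in BALB/c Nude mice. Tumors from at least five mice in each of the vehicle, gemcitabine and test compound (5.4 mg/kg) groups were analysed. MCL-1 and BCL-XL protein levels were measured by Western blot with β-actin or β-Tubulin as internal reference.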

- concentration at 2 h ([1]; bone marrow, po): 669 ng/mL
- concentration at 8 h ([1]; bone marrow, po): 48.6 ng/mL
- concentration at 0.5 h ([1]; bone marrow, sc): 141 ng/mL
- concentration at 2 h ([1]; bone marrow, sc): 412 ng/mL
- concentration at 8 h ([1]; bone marrow, sc): 43.5 ng/mL
- concentration at 0.5 h ([1]; brain, sc): 11 ng/mL
- concentration at 2 h ([1]; brain, sc): 6.37 ng/mL
- concentration at 8 h ([1]; brain, sc): 4.97 ng/mL
- concentration at 0.5 h ([1]; esophagus, po): 607 ng/mL
- concentration at 0.5 h ([1]; esophagus, sc): 138 ng/mL
- concentration at 2 h ([1]; esophagus, sc): 185 ng/mL
- concentration at 8 h ([1]; esophagus, sc): 52.6 ng/mL
- concentration at 0.5 h ([1]; heart, po): 125 ng/mL
- concentration at 2 h ([1]; heart, po): 321 ng/mL
- concentration at 8 h ([1]; heart, po): 156 ng/mL
- concentration at 0.5 h ([1]; heart, sc): 541 ng/mL
- concentration at 2 h ([1]; heart, sc): 254 ng/mL
- concentration at 8 h ([1]; heart, sc): 115 ng/mL
- concentration at 0.5 h ([1]; kidney, po): 25.4 ng/mL
- concentration at 2 h ([1]; kidney, po): 117 ng/mL
- concentration at 8 h ([1]; kidney, po): 33.5 ng/mL
- concentration at 0.5 h ([1]; kidney, sc): 2010 ng/mL
- concentration at 2 h ([1]; kidney, sc): 796 ng/mL
- concentration at 8 h ([1]; kidney, sc): 95.6 ng/mL
- concentration at 24 h ([1]; kidney, sc): 5.04 ng/mL
- concentration at 0.5 h ([1]; large intestine, po): 105 ng/mL
- concentration at 2 h ([1]; large intestine, po): 528 ng/mL
- concentration at 8 h ([1]; large intestine, po): 689 ng/mL
- concentration at 0.5 h ([1]; large intestine, sc): 1030 ng/mL
- concentration at 2 h ([1]; large intestine, sc): 807 ng/mL
- concentration at 8 h ([1]; large intestine, sc): 502 ng/mL
- concentration at 24 h ([1]; large intestine, sc): 35.4 ng/mL
- concentration at 0.5 h ([1]; liver, po): 184 ng/mL
- concentration at 2 h ([1]; liver, po): 296 ng/mL
- concentration at 8 h ([1]; liver, po): 173 ng/mL
- concentration at 0.5 h ([1]; liver, sc): 983 ng/mL
- concentration at 2 h ([1]; liver, sc): 615 ng/mL
- concentration at 8 h ([1]; liver, sc): 80.2 ng/mL
- concentration at 24 h ([1]; liver, sc): 4.53 ng/mL
- concentration at 0.5 h ([1]; lung, po): 135 ng/mL
- concentration at 2 h ([1]; lung, po): 807 ng/mL
- concentration at 8 h ([1]; lung, po): 73.6 ng/mL
- concentration at 0.5 h ([1]; lung, sc): 693 ng/mL
- concentration at 2 h ([1]; lung, sc): 287 ng/mL
- concentration at 8 h ([1]; lung, sc): 62.5 ng/mL
- concentration at 24 h ([1]; lung, sc): 5.8 ng/mL
- concentration at 0.5 h ([1]; pancreas, po): 85.8 ng/mL
- concentration at 2 h ([1]; pancreas, po): 228 ng/mL
- concentration at 8 h ([1]; pancreas, po): 211 ng/mL
- concentration at 24 h ([1]; pancreas, po): 4.86 ng/mL
- concentration at 0.5 h ([1]; pancreas, sc): 753 ng/mL
- concentration at 2 h ([1]; pancreas, sc): 512 ng/mL
- concentration at 8 h ([1]; pancreas, sc): 215 ng/mL
- concentration at 24 h ([1]; pancreas, sc): 5.62 ng/mL
- concentration at 0.5 h ([1]; plasma, po): 14.8 ng/mL
- concentration at 2 h ([1]; plasma, po): 47.7 ng/mL
- concentration at 8 h ([1]; plasma, po): 13.7 ng/mL
- concentration at 0.5 h ([1]; plasma, sc): 166 ng/mL
- concentration at 2 h ([1]; plasma, sc): 48.9 ng/mL
- concentration at 8 h ([1]; plasma, sc): 11.1 ng/mL
- concentration at 24 h ([1]; plasma, sc): 0.929 ng/mL
- concentration at 0.5 h ([1]; spleen, po): 184 ng/mL
- concentration at 2 h ([1]; spleen, po): 742 ng/mL
- concentration at 8 h ([1]; spleen, po): 225 ng/mL
- concentration at 0.5 h ([1]; spleen, sc): 1990 ng/mL
- concentration at 2 h ([1]; spleen, sc): 1290 ng/mL
- concentration at 8 h ([1]; spleen, sc): 282 ng/mL
- concentration at 24 h ([1]; spleen, sc): 16.5 ng/mL
- concentration at 0.5 h ([1]; stomach, po): 1360 ng/mL
- concentration at 2 h ([1]; stomach, po): 806 ng/mL
- concentration at 8 h ([1]; stomach, po): 870 ng/mL
- concentration at 0.5 h ([1]; stomach, sc): 999 ng/mL
- concentration at 2 h ([1]; stomach, sc): 587 ng/mL
- concentration at 8 h ([1]; stomach, sc): 128 ng/mL
- concentration at 24 h ([1]; stomach, sc): 9.84 ng/mL
Compound: COC(=O)C[C@](O)(CCCC(C)(C)O)C(=O)O[C@@H]1C(OC)=C[C@]23CCCN2CCc2cc4c(cc2[C@H]13)OCO4 [HHT, homoharringtonine]

Compound: Nc1ccn([C@@H]2O[C@H](CO)[C@@H](O)C2(F)F)c(=O)n1 [gemcitabine, Gemcitabine]
- tumor volume (KP-4 transplanted tumor): decreased significantly
- CC3 protein expression (TIP30/CC3): significantly increased
- MCL-1 protein level in tumor cells (MCL-1): no significant difference
